The results in this text go back to ChEMBL document CHEMBL4145466, “Design, synthesis, and biological evaluation of novel combretastatin A-4 thio derivatives as microtubule targeting agents” (Eur J Med Chem, 2018).

The term IC50 denotes the concentration at which inhibition is half-maximal. Lower therefore signals higher potency.

The target in data set [1] is T1, Tubulin (Homo sapiens) (UniProt P68371+Q9H4B7+P0DPH7+P68366+Q13509+Q71U36+P04350+Q3ZCM7+P07437+P68363+Q9BQE3+Q6PEY2+Q13885+Q9BVA1+Q9BUF5). As to the kind of experiment: Inhibition of tubulin polymerization in human A431 cells assessed as perturbation in cytoskeleton structure at 1 uM after 24 hrs by ELISA. It is filed as cell-based. In general terms: ELISA stands for enzyme-linked immunosorbent assay.

Data set [2] addresses T1, Tubulin (Homo sapiens). In words: Inhibition of tubulin polymerization in human A431 cells assessed as micronuclei formation at 1 uM after 24 hrs by Hoechst 33258/FITC staining-based flow cytometric analysis. The data set is classed as cell-based. In general terms: In flow cytometry, cells or beads pass a laser one at a time.
In data set [3] the test system is A-431. In words: Cell cycle arrest in human A431 cells assessed as accumulation of cells at G2/M phase at 0.1 to 1 uM after 24 hrs by propidium iodide staining-based FACS analysis. The data set is classed as functional. An outline of the steps:
(§1)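 Cells were seeded at 5 × 10^5 per well in DMEM with 10% FBS and left overnight, then exposed to 0.1, 0.5 or 1 µM for 24 h. DMSO served as the negative control and 50 nM camptothecin as the positive control. Cells were trypsinized, fixed in 70% ethanol for 30 min at 4 °C, stained with 50 µg/mL PI plus 100 µg/mL RNase A for 30 min in the dark, and analysed by flow cytometry. Results are mean ± SD of three experiments, compared by ANOVA with Dunnett's test.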

The subject of another data set is Tubulin. In words: Inhibition of tubulin polymerization in human HaCaT cells assessed as micronuclei formation at 1 uM after 24 hrs by Hoechst 33258/FITC staining-based […]. The data set is classed as cell-based. An outline of the steps: (§2)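 Cells seeded at 12.5 × 10^4 per well and exposed to 1 µM compound for 24 h. Nuclei were stained with Hoechst 33258 (10 µg/mL, 30 min, 37 °C), then fixed in 4% formaldehyde/PBS (15 min, RT). Cells were permeabilized with 1% Triton X-100, blocked with 2% BSA/PBS for 1 h, and incubated with anti-α-tubulin-FITC (1:50) overnight at 4 °C. Imaged by fluorescence microscopy.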

For data set [4], the target named is T1, Tubulin (Homo sapiens). As to the kind of experiment: Inhibition of tubulin polymerization in human MCF7 cells assessed as perturbation in cytoskeleton structure at 1 uM after 24 hrs by Hoechst 33258/FITC staining-based flow cytometric analysis. The data set is classed as cell-based. An outline of the steps: as §2
Data set [5] deals with SK-OV-3. As to the kind of experiment: Cell cycle arrest in human SKOV3 cells assessed as accumulation of cells at G2/M phase after 24 hrs by propidium iodide staining-based FACS analysis. It is filed as functional. A digest of the protocol:
as §1

Data set [6] addresses T1, Tubulin (Homo sapiens). In words: Inhibition of tubulin polymerization in human SKOV3 cells assessed as perturbation in cytoskeleton structure at 1 uM after 24 hrs by Hoechst 33258/FITC staining-based flow cytometric analysis. The data set is classed as cell-based. A digest of the protocol: as §2
Data set [7] has as its system HaCaT. In words: Induction of apoptosis in human HaCaT cells assessed as increase in histone-associated DNA fragments in oligonucleosomes after 24 hrs by ELISA. The data set is classed as cell-based. An outline of the steps: (§3)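 Cells (2 × 10^4) were incubated for 24 h at 0.1, 0.5 or 1 µM, lysed and centrifuged. Supernatants went onto a streptavidin plate with anti-histone-biotin and anti-DNA-peroxidase for 2 h, followed by ABTS for 30 min and a reading at 405 nm. Nucleosome content was expressed as an enrichment factor, as mean ± SD of three experiments.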

Data set [8] has as its system MCF7. In words: Cytotoxicity against human MCF7 cells after 48 hrs by MTT assay. The data set is classed as functional, cell-based. The following applies: MCF7, 48 h. A digest of the protocol: (§4)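 Cells in DMEM with 10% FBS were plated at 2 × 10^4 per well and left overnight, then treated for 48 h at 0.6–20 µM (six concentrations) from 10 mM DMSO stocks. MTT was added for 2 h, and formazan was dissolved in DMSO and read at 570 nm. Viability was expressed as % of control, with IC50 taken from dose-response curves. Results are mean ± SD of three independent experiments.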

Data set [9] deals with T1, Tubulin (Homo sapiens). As to the kind of experiment: Inhibition of tubulin polymerization in human HeLa cells assessed as chromatin condensation at 1 uM after 24 hrs by Hoechst 33258 staining-based fluorescence microscopic analysis. It is filed as cell-based. A digest of the protocol:
as §2

Data set [10] deals with HeLa. In words: Induction of apoptosis in human HeLa cells after 24 hrs by FITC Annexin V/propidium iodide staining-based FACScan flow cytometric analysis. The data set is classed as functional, cell-based. An outline of the steps:
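After 24 h of compound exposure, 1 × 10^6 cells were labelled with annexin V-FITC and PI for 15 min at 25 °C in the dark. They were read on a FACScan with 488 nm excitation, detecting FITC at 525 nm and PI at 620 nm. Results are mean ± SD of three independent experiments, with Dunnett's test against control.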

In data set [11] the test system is HeLa. As to the kind of experiment: Induction of apoptosis in human HeLa cells assessed as increase in histone-associated DNA fragments in oligonucleosomes after 24 hrs by ELISA. It is filed as functional, cell-based. An outline of the steps: as §3
Data set [12] in a line: Cytotoxicity against human CCD39Lu cells after 48 hrs by MTT assay. The data set is classed as cell-based. An outline of the steps:
as §4
(Formazan colour is commonly taken as a measure of viable cells.)

Data set [13] deals with SK-OV-3. As to the kind of experiment: Induction of apoptosis in human SKOV3 cells assessed as increase in histone-associated DNA fragments in mononucleosomes after 24 hrs by ELISA. It is filed as functional, cell-based. An outline of the steps: as §3
Data set [14] addresses T1, Tubulin (Homo sapiens). As to the kind of experiment: Inhibition of tubulin polymerization in human MCF7 cells assessed as perturbation in cytoskeleton structure at 1 uM after 24 hrs by ELISA. The data set is classed as cell-based.
The test system of data set [15] is SK-OV-3. As to the kind of experiment: Induction of apoptosis in human SKOV3 cells assessed as increase in histone-associated DNA fragments in oligonucleosomes after 24 hrs by ELISA. It is filed as functional, cell-based. An outline of the steps:
as §3

Data set [16] has as its system A-431. As to the kind of experiment: Cytotoxicity against human A431 cells after 48 hrs by MTT assay. The data set is classed as functional, cell-based. The following applies: A-431, 48 h. An outline of the steps: as §4
The target of data set [17] is T1, Tubulin (Homo sapiens). In words: Inhibition of tubulin polymerization in human SKOV3 cells assessed as micronuclei formation at 1 uM after 24 hrs by ELISA. The data set is classed as cell-based.
In data set [18] the target is T1, Tubulin (Homo sapiens). In words: Inhibition of tubulin polymerization in human MDA-MB-231 cells assessed as micronuclei formation at 1 uM after 24 hrs by Hoechst 33258/FITC staining-based flow cytometric analysis. The data set is classed as cell-based.
Data set [19] deals with MCF7. As to the kind of experiment: Induction of apoptosis in human MCF7 cells assessed as increase in histone-associated DNA fragments in oligonucleosomes at 0.1 uM after 24 hrs by ELISA. It is filed as functional, cell-based. An outline of the steps: as §3
Data set [20] concerns A-431. In words: Induction of apoptosis in human A431 cells assessed as increase in histone-associated DNA fragments in oligonucleosomes at 0.1 uM after 24 hrs by ELISA. It is filed as functional, cell-based. A digest of the protocol:
as §3

Data set [21] concerns HeLa. In words: Potency index, ratio of CA-4 IC50 to compound IC50 for cytotoxicity against human HeLa cells. The data set is classed as functional.
Data set [22] relates to HaCaT. In words: Induction of apoptosis in human HaCaT cells assessed as increase in histone-associated DNA fragments in oligonucleosomes at 0.1 uM after 24 hrs by ELISA. It is filed as cell-based. A digest of the protocol:
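HaCaT cells (2 × 10^4), grown in DMEM with 10% FBS, penicillin/streptomycin and 2 mM L-glutamine, exposed to compound (DMSO stock) for 24 h. Cells lysed, supernatant taken after centrifugation and incubated 2 h on a streptavidin-coated plate with anti-histone-biotin and anti-DNA-peroxidase. ABTS added for 30 min, A405 read. Output is enrichment factor vs control, mean ± SD of three independent experiments.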

In data set [23] the test system is A-431. In words: Induction of apoptosis in human A431 cells assessed as increase in histone-associated DNA fragments in mononucleosomes at 0.1 uM after 24 hrs by ELISA. The data set is classed as functional, cell-based. An outline of the steps: as §3
Data set [24] concerns HeLa. In words: Induction of apoptosis in human HeLa cells assessed as increase in histone-associated DNA fragments in oligonucleosomes at 0.1 uM after 24 hrs by ELISA. It is filed as functional, cell-based. An outline of the steps: as §3
For data set [25], the system named is SK-OV-3. In words: Induction of apoptosis in human SKOV3 cells assessed as increase in histone-associated DNA fragments in oligonucleosomes at 0.1 uM after 24 hrs by ELISA. The data set is classed as functional, cell-based. An outline of the steps: as §3

Active and inactive are the calls of the source. No cut-off for these calls is given here.

For the molecule `COc1ccc(-c2ocnc2-c2cc(Br)c(OC)c(OC)c2)cc1SC`, the inhibition entry at Tubulin (Homo sapiens) [1], on Tubulin (Homo sapiens) [2], on Tubulin (Homo sapiens) [4], at Tubulin (Homo sapiens) [6], on Tubulin (Homo sapiens) [9] and on Tubulin (Homo sapiens) [14] was “Active” in each case. The inhibition entry on Tubulin (Homo sapiens) [17] and at Tubulin (Homo sapiens) [18] was “Active” throughout. Moreover, the outcome with A-431 [3] was Active. Besides, in the data set on Tubulin, the “inhibition (INH)” value was “Active”. Also, the Activity result with SK-OV-3 [5], with HaCaT [7], in the data set with HeLa [10], in the data set on HeLa [11], in the data set with SK-OV-3 [13] and with SK-OV-3 [15] was “Dose-dependent effect” throughout. Also, the IC50 in the data set on MCF7 [8] is 2780 nM; in data set [12] it was over 20000 nM; with A-431 [16], 430 nM.

With `COc1ccc(-c2ocnc2-c2cc(OC)c(SC)c(OC)c2)cc1O`, the inhibition entry at Tubulin (Homo sapiens) [1], at Tubulin (Homo sapiens) [2], at Tubulin (Homo sapiens) [4], on Tubulin (Homo sapiens) [6], at Tubulin (Homo sapiens) [14] and at Tubulin (Homo sapiens) [17] was “Active” each time. The inhibition result at Tubulin (Homo sapiens) [18] was “Active”. Also, the result in the data set on MCF7 [19], in the data set with A-431 [3], in the data set on A-431 [20], with A-431 [23], with HeLa [24] and in the data set with SK-OV-3 [25] was Active. Moreover, in the data set with Tubulin, the “inhibition (INH)” value was “Active”. Also, in the data set on HeLa [21], the “Ratio IC50” value is reported as 10. Moreover, the results for the Activity result with HaCaT [22] and in the data set on HeLa [10] were “Toxic” and “Dose-dependent effect”, respectively. Moreover, the IC50 in the data set with MCF7 [8] is 450 nM; in data set [12] it was over 20000 nM; with A-431 [16], 250 nM.
